A selection: hits, their analogues and other compounds. The true share with any hit is near 1.7%.
PGE2 EP2 inh = blocks the human prostaglandin E2 receptor EP2 | P43116 | C6 glioma cells expressing human EP2, cAMP TR-FRET; cells stimulated with saturating PGE2 | inhibition, % at 25 µM | 0.52% of 260,000 active;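 active means percent inhibition above 40 after rounding to a whole number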;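 further: rat C6 glioma host cells with rolipram phosphodiesterase inhibitor present; the protocol text gives 20 µM as final concentration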
Target sequence (P43116 whole entry, looked up): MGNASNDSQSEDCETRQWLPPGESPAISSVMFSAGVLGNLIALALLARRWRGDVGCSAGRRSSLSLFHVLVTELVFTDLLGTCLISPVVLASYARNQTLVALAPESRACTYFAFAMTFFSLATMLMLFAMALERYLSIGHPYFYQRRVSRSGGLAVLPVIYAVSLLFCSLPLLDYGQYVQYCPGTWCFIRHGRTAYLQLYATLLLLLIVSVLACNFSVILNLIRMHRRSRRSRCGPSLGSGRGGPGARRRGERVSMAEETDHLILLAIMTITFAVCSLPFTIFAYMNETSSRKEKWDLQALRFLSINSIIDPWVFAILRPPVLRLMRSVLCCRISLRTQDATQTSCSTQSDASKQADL
Dynein cargo inh = blocks dynein driven cargo transport along microtubules | 3617.4 mouse cells, GR-EGFP nuclear translocation imaging; test concentration mostly 20 µM; stimulated with dexamethasone, 1 µM; stronger effect = lower value | z-score, hits read low | 0.47% of 220,000 active;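 active means plate z-score of nuclear minus cytoplasmic receptor signal below a set negative limit, without overly bright fluorescence or cell loss, cut at about -3.5 in these data, passing the limit was not always enough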;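 further: z-score of nuclear minus cytoplasmic ring GR-EGFP intensity difference per well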
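Buffer or medium: tet-free medium with charcoal-stripped serum / Also added: dexamethasone agonist, 1.0 µM final, for 30 min / Timing: induction 48 h, compound 1 h, agonist 30 min / Measured by: high-content fluorescence imaging after fixation / Read-out: nuclear-to-cytoplasmic GR-EGFP distribution per well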
EP2 mod = modulates human prostaglandin E2 receptor EP2 signaling; EP2-expressing cells, cAMP HTRF FRET, PGE2 co-stimulation; 0.83% of 260,000 active; AID 940; induction, % at 25 µM; P43116;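 active means compounds whose cAMP rise, as percent of the full-agonist control response, exceeds 60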;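 further: rat C6 glioma line stably carrying human EP2 under a CMV promoter; the protocol text gives 20 µM as final concentration; 100% = response of wells given 1 µM PGE2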
Hsp70 activator = transcriptional activators of Hsp70; HeLa Hsp70 promoter luciferase reporter, luminescence; scaled: vehicle 0, proteasome-inhibitor control 100%; activation, % at 10 µM; 0.04% of 200,000 active;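 active means activation above the mean across all tested compounds plus 3 SD, cutoff set per campaign, cut at about 5.5% in these data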;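 further: 100% = MG132 at 30 µM as the positive control and 0% = DMSO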
* = called active by the depositor; . = no result shown; ! = not confirmed by another sample.

SMILES	PGE2 EP2 inh	Dynein cargo inh	EP2 mod	Hsp70 activator
Nc1nc(SCC(=O)C2CCC(Br)CC2)c2[nH]cnc2n1 (configuration not stated)	49*	.	-33	.
COc1ccc(-c2nc(-c3ccc(O)cc3O)cs2)cc1OC	82*	-0.14	-43	0
CCCCCOc1ccc(CSC(=N)N)cc1[N+](=O)[O-]	46*	-1.7	-28	0
Cc1ccc(Cn2ncc(Cl)c(Cl)c2=O)cc1	5	-3.3	16	0
CCOc1ccc(-n2c(=S)sc3c(=O)[nH]c(SCC(=O)N4CCC(C)CC4)nc32)cc1	-2	-0.48	62*	0
C=CCn1c2cc(C)sc2c2cnn(CC(N)=O)c(=O)c21	.	.	-43	.
COC1=CC(=O)C(O)=C(CCCCCCC/C=C/CCCCCCCC2=C(O)C(=O)C=C(OC)C2=O)C1=O	54*	.	.	.
CCOC(=O)c1c(N)sc(C(O)(C(F)(F)F)C(F)(F)F)c1-c1ccccc1	13	-0.8	2	0
CCNc1nc(NC(C)C)nc(SCCOC(=O)c2ccccc2)n1	4	0.22	61*	0
COc1ccc(OC)c(-c2csc(NC(=O)Cc3cccs3)n2)c1	2	-0.71	-61	0
CC1=NN(c2ccccc2)C(=O)/C1=C/C=C/c1ccc(N(C)C)cc1	13	0.72	-3	0
CCOC(=O)c1c(C)[nH]sc1=S	.	-1.3	64*	1
C[N+](C)(C)c1cc2c(nn1)Nc1ccccc1S2	49*	.	-45	.
O=C(NCc1ccncc1)C12CC3CC(CC(C3)C1)C2	2	0.96	-5	0
Cc1cc2cccc(C)c2nc1SCC(=O)c1ccccc1	24	.	69*	.
COc1ccccc1NC(=O)COc1ccccc1	5	0.21	5	0
Cc1ccc[n+](CC(=O)Nc2cc(C(F)(F)F)ccc2Cl)c1	10	.	21	0
N#C/C(=C\c1ccncc1)c1nc2ccccc2o1	10	-0.28	-39	.
CN(C)CCCN1C(=O)c2cccc3c(Br)ccc(c23)C1=O	6	-0.19	-8	0
O=C(O)CCCNC1=NCCN1	9	.	-16	.
CCOC(=O)/C=C/C(=O)Nc1cccc([N+](=O)[O-])c1	131*	-1.7	-1	0
COc1cccc(/C=N/n2c(N)c(S(=O)(=O)c3cccs3)c3nc4ccccc4nc32)c1	4	0.78	-7	0
CC1(C)CC(=O)C2=C(C1)Nc1ccccc1NC2c1cc(O)ccc1O (configuration not stated)	47*	.	-88	.
C[C@@H]1CC=C[C@H]2[C@H]1C(=O)N(Cc1ccccc1)[C@H]2c1ccc(C(F)(F)F)cc1	8	-0.49	61*	.
COc1ccc(N=c2oc3c(OC)cccc3cc2C(=O)NC2CCCC2)cc1	5	.	79*	.
SMILES	PGE2 EP2 inh	Dynein cargo inh	EP2 mod	Hsp70 activator
COc1cccc2c1C(=O)C=C(C)C2=O	21	-2.9	-64	0
CCn1c(N2CCC(C(=O)NC3CCCC3)CC2)nc2ccccc21	.	.	63*	.
CC(=O)NNC(=O)CSc1nnc2c3c4c(sc3nc(C(C)C)n12)CCCC4	12	.	4	.
CC(C)c1ccc(S(=O)(=O)/N=C2/C=C(Sc3ncn[nH]3)C(=O)c3ccccc32)cc1	122*	-5.3*	-27	0
CSc1nc2ccc(S(=O)(=O)N3CCCCC3)cc2s1	13	1	-15	0
COc1ccc(C2=CC(=O)C=CC2=O)cc1	21	-6.3*	-6	.
Cc1sc2ncn(C)c(=O)c2c1-c1ccc(F)cc1	11	.	-11	.
C[C@H]1[C@H](C)CC[C@@]2(C(=O)O)CC[C@@]3(C)C(=CC[C@H]4[C@]5(C)C[C@H](O)[C@@H](O)[C@@](C)(CO)[C@H]5[C@H](O)C[C@@]43C)[C@H]12	43*	.	31	.
COc1ccc(CN(C(=O)c2ccco2)c2ccc(Br)cc2)cc1OC	3	1.2	17	0
O=S(=O)(O)c1ccc(N=Nc2ccc3c(S(=O)(=O)O)cccc3c2O)c2ccccc12	56*	.	-9	.
COc1ccc(NC(=O)c2ccc(C3SCC(=O)N3Cc3ccco3)cc2)cc1OC (configuration not stated)	7	.	-92	.
Nc1nc(-c2cc(-c3cccc4ccccc34)nc(N)n2)cc(-c2cccc3ccccc23)n1	57*	.	-10	.
Nc1ccc2oc(-c3cccc4ccccc34)nc2c1	26	0.058	-36	-1
CCc1nc2sc3c(c2c2nnc(SCC(=O)Nc4ccc(OC)cc4OC)n12)CCC(C)C3 (configuration not stated)	14	.	22	.
CC(C)N(C(=O)c1ccccc1-c1ccccc1)C(C)C	18	-0.62	63*	0
COc1c(C)cccc1C(=O)NC(=S)Nc1cccc2nsnc12	129*	-0.83	-80	0
CC(C)(N)COc1nonc1N	13	.	-22	.
COc1ccc(-c2cc3nc(C)c(C)c(N4CCCC4)n3n2)cc1	8	.	12	.
Cn1c(=O)c2c(SCc3ccccn3)nc(C3CC3)nc2n(C)c1=O	9	-0.92	27	0
NC(=O)c1cn(-c2ccccc2)nc1-c1cc2ccccc2oc1=O	0	2.7	98*	0
CCc1n(CC(O)COc2ccc(Br)cc2)c2ccccc2[n+]1C (configuration not stated)	11	.	14	.
C#CCN1C(=O)C(O)(CC(=O)c2ccc(N)cc2)c2ccccc21 (configuration not stated)	9	.	-58	.
CCc1ccccc1NC(=O)CSc1nc2ccc(OC)cc2cc1C	22	.	70*	.
O=C(O)c1cccc(Nc2cc(Cl)c3nonc3c2[N+](=O)[O-])c1	3	0.094	0	0
CCn1c(SCC(=O)Nc2c(C)cccc2C)nc2c1c(=O)n(C)c(=O)n2C	17	.	6	.
SMILES	PGE2 EP2 inh	Dynein cargo inh	EP2 mod	Hsp70 activator
CCOc1ccccc1NC(=O)CSc1nnnn1-c1cccc(F)c1	7	.	-21	.
c1ccc(-c2cnc(-c3ccc(-c4ncc(-c5ccccc5)o4)cc3)o2)cc1	45*	.	12	.
O=C(CCN1CCCCC1)N1CCc2c([nH]c3ccccc23)[C@H]1c1cccnc1	43*	.	5	.
O=c1[nH]c(/C=C\c2cccc(Cl)c2Cl)c([N+](=O)[O-])c(=O)[nH]1	6	.	-5	.
CCOc1ccccc1NC(=O)CSc1ncnc2sc3c(c12)CCC(C)C3 (configuration not stated)	16	.	65*	.
O=C(Cc1ccsc1)N1CCCCC1c1nc2ccccc2[nH]1 (configuration not stated)	.	.	-1	.
O=C(c1ccc2ncccc2c1)N1CCC(c2ccncc2)CC1	3	.	-39	.
COC(=O)Cn1c(C)nc([N+](=O)[O-])c1Br	3	-1.2	2	0
CCCN1C/C(=C/c2cccc([N+](=O)[O-])c2)C(=O)/C(=C/c2cccc([N+](=O)[O-])c2)C1	6	-6.3*	0	0
CC(C)CN1Cc2cccc(C(=O)N3CCC4(CC3)NC(=O)c3cccnc3N4C)c2C1=O	8	.	-20	.
CC(C)(C)c1ccc2c(c1)C(=O)c1ccccc1C2=O	9	-1	16	0

Screening data from PubChem BioAssay.
